What was measured:
PRRSV GD-XH strain = assay: Antiviral activity by indirect immunofluorescence assay; type: cell-based, porcine reproductive and respiratory syndrome virus; details: MARC-145 cells; for EC50: Porcine reproductive and respiratory syndrome virus, MARC145, PRRSV GD-XH (0.05 MOI), IFA at 48 hpi; for Selectivity index (SI): ratio of CC50 to EC50, PRRSV GD-XH
PRRSV CH-1a strain = assay: Antiviral activity by IFA, PRRSV CH-1a in MARC-145 cells; type: cell-based; details: Porcine reproductive and respiratory syndrome virus, MARC145
Outline: (§1)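 MARC-145 monolayers infected at 0.05 MOI for 2 h at 37 °C. Inoculum removed and fresh medium with serial compound concentrations added. Cells then fixed in 4% paraformaldehyde, permeabilized with Triton X-100, blocked with BSA and stained for N protein (mAb 4A5, 1:400, 4 °C overnight), with Alexa 568 secondary and DAPI. Red and blue ODs digitized; protection % derived against DMSO wells. EC50 by nonlinear regression; three independent experiments.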

PRRSV VR2332 strain = assay: Antiviral activity by IFA, PRRSV VR2332 in MARC-145 cells; type: cell-based; details: Porcine reproductive and respiratory syndrome virus, MARC145
Outline: as §1

PRRSV NADC30-like strain = assay: Antiviral activity by IFA, PRRSV NADC30-like in MARC-145 cells; type: cell-based; details: Porcine reproductive and respiratory syndrome virus, MARC145
Outline: as §1

In the case of `NC(=O)c1ncn([C@@H]2O[C@H](CO)[C@@H](O)[C@H]2O)n1` [Ribavirin], the EC50 (PRRSV GD-XH strain) is reported as 23.7 ± 3.1 µM, the “Selectivity index (SI)” value (PRRSV GD-XH strain) is reported as over 27 and the EC50 (PRRSV CH-1a strain) is reported as 31.5 ± 2.8 µM. The EC50 (PRRSV VR2332 strain) was 22.3 ± 3.1 µM and the EC50 (PRRSV NADC30-like strain) was 16.8 ± 2.1 µM.

`C[C@H]1[C@H](C)CC[C@]2(C(=O)O)CC[C@]3(C)C(=CC[C@@H]4[C@@]5(C)CC[C@H](O)C(C)(C)[C@@H]5CC[C@]43C)[C@H]12` [UA, Ursolic acid] was tested, and the EC50 (PRRSV GD-XH strain) was 8.03 ± 0.93 µM, the “Selectivity index (SI)” value (PRRSV GD-XH strain) was 8.1 and the EC50 (PRRSV CH-1a strain) was 11.3 ± 0.78 µM. It also gave an EC50 (PRRSV VR2332 strain) of 5.66 ± 0.52 µM and an EC50 (PRRSV NADC30-like strain) of 5.03 ± 0.35 µM.

Source: paper PMC9054602 (RSC Advances, 2020)
